Results on five compounds are retold here after ChEMBL document CHEMBL4425130, “Macrocyclic Prodrugs of a Selective Nonpeptidic Direct Thrombin Inhibitor Display High Permeability, Efficient Bioconversion but Low Bioavailability” (J Med Chem, 2016).

Converted amounts (≈) assume the structure as drawn.

For data set [1] the following is noted: rat, isolated protein, 40 min, 4 µM.
The nature of data set [2]: Solubility of the compound in phosphate buffer at pH 7.4 at 25 degC after 24 hrs by ultraperformance LC/MS/MS method.
The next data set in a line: physchem. The conditions noted are these: 1-octanol/phosphate buffer, pH 7.4.
Data set [3] can be described thus: Prodrug conversion in human liver microsomes assessed as 3-((3-(2-(2-(Aminomethyl)-5-chlorobenzylamino)-2-oxoethyl)-4-methyl-2-oxo-5,6-dihydropyridin-1(2H)-ylamino)methyl)benzoic acid formation in absence of NADPH. Format: ADME, Microsome.
Data set [4] is described as follows: Prodrug conversion in human liver microsomes assessed as 3-((3-(2-(2-(Aminomethyl)-5-chlorobenzylamino)-2-oxoethyl)-4-methyl-2-oxo-5,6-dihydropyridin-1(2H)-ylamino)methyl)benzoic acid formation in presence of NADPH. Format: ADME, Microsome.
Data set [5] can be described thus: Efflux ratio of apparent permeability across basolateral to apical over apical to basolateral side in human Caco2 cells at 10 uM after 45 to 120 mins by ultraperformance LC/MS/MS method. The conditions noted are these: Caco-2. (In general: Caco-2 cells form a polarised layer with tight junctions and transporters.)
A short description of data set [6]: Apparent permeability across apical to basolateral side in human Caco2 cells at 10 uM after 45 to 120 mins by ultraperformance LC/MS/MS method. The conditions noted are these: Caco-2.
The nature of data set [7]: Prodrug conversion in rat hepatocytes assessed as esterase-mediated 3-((3-(2-(2-(Aminomethyl)-5-chlorobenzylamino)-2-oxoethyl)-4-methyl-2-oxo-5,6-dihydropyridin-1(2H)-ylamino)methyl)benzoic acid formation at 4 uM after 40 mins by ultraperformance liquid chromatographic method. Format: ADME, cell-based.
Data set [8] can be described thus: Prodrug conversion in human plasma assessed as esterase-mediated metabolite formation after 4 hrs. The data set is classed as ADME, cell-free.
A short description of data set [9]: AUCinfinity in Han Wistar rat assessed as 3-((3-(2-(2-(Aminomethyl)-5-chlorobenzylamino)-2-oxoethyl)-4-methyl-2-oxo-5,6-dihydropyridin-1(2H)-ylamino)methyl)benzoic acid formation at 1 umol/kg administered intraduodenally by LC-MS/MS method. The conditions noted are these: in vivo, other. On the set-up: dose 1 umol/kg, route intraduodenal, time infinity. The data set is classed as ADME. A digest of the protocol:
(§1)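 Male Han Wistar rats, cannulated in the carotid artery for sampling and the jugular vein for i.v. dosing, one week before the study (two days before for intraduodenal dosing). Single doses: 0.5 µmol/kg i.v., or 1 µmol/kg by gavage or intraduodenally. Vehicles were 5% mannitol in water or DMA:TEG:water (1:1:1). Plasma sampled up to 24 h and analysed by LC-MS/MS. Non-compartmental analysis; means of n=3, with F from mean AUCinf.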

A further data set deals with Serine protease 1 (Homo sapiens, UniProt P07477). The experiment in a line: Inhibition of human trypsin 1 using S-2222 as substrate preincubated for 300 secs followed by substrate addition measured after 40 mins. The gist of the method:
(§2)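 Human proteases assayed at one substrate concentration with ten inhibitor concentrations at 37 °C, ≤1.3% DMSO, in an enzyme-specific Tris-HCl pH 7.4 buffer. Enzyme and inhibitor preincubated 300 s, then substrate added; absorbance read at 405 nm after 40 min. IC50 converted to Ki by IC50 = Ki(1+S/KM), using KM measured under assay conditions.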

The target of a further data set is Prothrombin (Homo sapiens, UniProt P00734). The experiment in a line: Inhibition of human alpha-thrombin using S-2366 as substrate after 40 mins.
A short description of data set [10]: Cmax in Han Wistar rat at 1 umol/kg administered intraduodenally by LC-MS/MS method. Format: ADME. Also noted: dose 1 umol/kg, route intraduodenal. The conditions noted are these: in vivo. The gist of the method: as §1
Data set [11] is described as follows: Oral bioavailability in Han Wistar rat assessed as 3-((3-(2-(2-(Aminomethyl)-5-chlorobenzylamino)-2-oxoethyl)-4-methyl-2-oxo-5,6-dihydropyridin-1(2H)-ylamino)methyl)benzoic acid formation at 1 umol/kg administered via gavage by LC-MS/MS method. The conditions noted are these: in vivo. Format: ADME, organism-based. The gist of the method:
as §1

Data set [12] in a line: Cmax in Han Wistar rat at 1 umol/kg, po administered via gavage by LC-MS/MS method. Also noted: dose 1 umol/kg, route oral. The conditions noted are these: in vivo. The data set is classed as ADME, organism-based. The gist of the method: as §1
The nature of data set [13]: Apparent terminal half life in Han Wistar rat at 1 umol/kg, po administered via gavage by LC-MS/MS method. The conditions noted are these: in vivo, read-out: betat1/2(app) (converted). Format: ADME, organism-based. A digest of the protocol: as §1
Data set [14] can be described thus: Prodrug conversion in human hepatocytes assessed as esterase-mediated formaldehyde formation at 4 uM after 40 mins by ultraperformance liquid chromatographic method. Format: ADME, cell-based. Conditions: isolated protein. A digest of the protocol: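 Cryopreserved human hepatocytes at 10^6 viable cells/mL, thawed and pre-warmed 10 min at 37 °C. Compound added from CH3CN stock at 4 µM final. Incubated 40 min, then quenched in cold CH3CN, with compound-free incubations as blanks. Metabolites assigned by LC-MS product ion spectra.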

Data set [15] can be described thus: AUCinfinity in Han Wistar rat assessed as 3-((3-(2-(2-(Aminomethyl)-5-chlorobenzylamino)-2-oxoethyl)-4-methyl-2-oxo-5,6-dihydropyridin-1(2H)-ylamino)methyl)benzoic acid formation at 1 umol/kg, po administered via gavage by LC-MS/MS method. Format: ADME, organism-based. Also noted: dose 1 umol/kg, time infinity, route oral. The conditions noted are these: in vivo. A digest of the protocol:
as §1

Data set [16] can be described thus: Apparent terminal half life in Han Wistar rat at 1 umol/kg administered intraduodenally by LC-MS/MS method. The data set is classed as ADME. Conditions: in vivo, read-out: betat1/2(app) (converted). The gist of the method: as §1
Data set [17] in a line: Bioavailability in Han Wistar rat assessed as 3-((3-(2-(2-(Aminomethyl)-5-chlorobenzylamino)-2-oxoethyl)-4-methyl-2-oxo-5,6-dihydropyridin-1(2H)-ylamino)methyl)benzoic acid formation at 1 umol/kg administered intraduodenally by LC-MS/MS method. Format: ADME, organism-based. Conditions: in vivo, other. A digest of the protocol:
as §1

Data set [18] can be described thus: Drug level in rat hepatocytes treated with Methyl 3-(((3-(2-((5-Chloro-2-(((methoxycarbonyl)amino)-methyl)benzyl)amino)-2-oxoethyl)-4-methyl-2-oxo-5,6-dihydropyridin-1(2H)-yl)amino)methyl)benzoate assessed as esterase-mediated compound formation at 4 uM after 40 mins by ultraperformance liquid chromatographic method. The data set is classed as ADME, cell-based. The conditions noted are these: isolated protein.

A short description of data set [19]: Inhibition of human tissue factor/F7a using spectrozyme as substrate preincubated for 300 secs followed by substrate addition measured after 40 mins. The gist of the method: as §2
A further data set deals with Coagulation factor XI (Homo sapiens, UniProt P03951). The experiment in a line: Inhibition of human F11a using S-2366 as substrate preincubated for 300 secs followed by substrate addition measured after 40 mins. A digest of the protocol:
as §2

The species named for data set [20] is Homo sapiens. The experiment in a line: Selectivity ratio of Ki for human F9a to Ki for human alpha-thrombin.
For data set [21], the species on record is Homo sapiens. The experiment in a line: Selectivity ratio of Ki for human plasmin to Ki for human alpha-thrombin.
Data set [22] concerns the target Thrombin & trypsin (Homo sapiens) (UniProt P00734+P07477+P07478+P35030). The experiment in a line: Selectivity ratio of Ki for human trypsin 1 to Ki for human alpha-thrombin. Format: protein assay.
The species named for data set [23] is Homo sapiens. The experiment in a line: Selectivity ratio of Ki for human F11a to Ki for human alpha-thrombin.
Another data set concerns the target Coagulation factor IX (Homo sapiens, UniProt P00740). The experiment in a line: Inhibition of human F9a using pefachrome F9a as substrate preincubated for 300 secs followed by substrate addition measured after 40 mins.
The species entered for data set [24] is Homo sapiens. The experiment in a line: Selectivity ratio of Ki for human F10a to Ki for human alpha-thrombin.
In the next data set the target is Coagulation factor X (Homo sapiens, UniProt P00742). The experiment in a line: Inhibition of human F10a using S-2765 as substrate preincubated for 300 secs followed by substrate addition measured after 40 mins. A digest of the protocol:
as §2

The next data set concerns the target Cytochrome P450 3A4 (Homo sapiens, UniProt P08684). The experiment in a line: Inhibition of human CYP3A4. The data set is classed as ADME.
The species entered for a further data set is Rattus norvegicus. The experiment in a line: Antithrombotic activity in rat caval vein thrombosis model assessed as prevention of venous thrombosis. The data set is classed as functional, organism-based.
The next data set has as its system Plasma. The experiment in a line: Anticoagulant activity in human citrated plasma assessed as concentration required to double activated partial thromboplastin time after 3 mins by coagulation analyser. The conditions noted are these: 0.05 h. Format: functional, cell-free.
The target in a further data set is Plasminogen (Homo sapiens, UniProt P00747). The experiment in a line: Inhibition of human plasmin using S-2366 as substrate preincubated for 300 secs followed by substrate addition measured after 40 mins. The gist of the method:
as §2

Data set [25] can be described thus: Intrinsic clearance in Sprague-Dawley rat liver microsomes at 1 umol/L after 7 to 30 mins by LC-MS/MS method. The data set is classed as ADME, Microsome. The conditions noted are these: read-out: CLH. In general terms: Liver microsomes are vesicles of endoplasmic reticulum, rich in cytochrome P450 enzymes.
For data set [26], the species on record is Homo sapiens. The experiment in a line: Selectivity ratio of Ki for human tissue factor/F7a to Ki for human alpha-thrombin.

Sequence of Serine protease 1 (P07477 whole entry): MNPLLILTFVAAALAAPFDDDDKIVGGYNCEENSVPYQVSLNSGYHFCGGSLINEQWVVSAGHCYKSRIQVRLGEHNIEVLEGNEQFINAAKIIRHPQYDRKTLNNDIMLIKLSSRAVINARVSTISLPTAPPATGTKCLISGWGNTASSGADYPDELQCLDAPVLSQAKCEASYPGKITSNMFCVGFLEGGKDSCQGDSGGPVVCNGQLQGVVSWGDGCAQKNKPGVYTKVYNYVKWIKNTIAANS
Sequence of Coagulation factor IX (P00740 47-191 limits assumed): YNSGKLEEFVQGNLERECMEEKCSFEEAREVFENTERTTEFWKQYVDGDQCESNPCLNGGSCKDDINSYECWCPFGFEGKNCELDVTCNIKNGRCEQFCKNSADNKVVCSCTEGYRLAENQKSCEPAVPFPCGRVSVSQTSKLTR
Sequence of Coagulation factor IX (P00740 227-461 limits assumed): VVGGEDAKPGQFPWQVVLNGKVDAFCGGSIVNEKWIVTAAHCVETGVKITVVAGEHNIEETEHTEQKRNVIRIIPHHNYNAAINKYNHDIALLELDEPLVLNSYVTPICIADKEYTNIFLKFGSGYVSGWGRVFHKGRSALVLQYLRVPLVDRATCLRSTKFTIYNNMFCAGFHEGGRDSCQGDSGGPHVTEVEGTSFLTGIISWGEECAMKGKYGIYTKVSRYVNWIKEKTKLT
Sequence of Cytochrome P450 3A4 (P08684 whole entry): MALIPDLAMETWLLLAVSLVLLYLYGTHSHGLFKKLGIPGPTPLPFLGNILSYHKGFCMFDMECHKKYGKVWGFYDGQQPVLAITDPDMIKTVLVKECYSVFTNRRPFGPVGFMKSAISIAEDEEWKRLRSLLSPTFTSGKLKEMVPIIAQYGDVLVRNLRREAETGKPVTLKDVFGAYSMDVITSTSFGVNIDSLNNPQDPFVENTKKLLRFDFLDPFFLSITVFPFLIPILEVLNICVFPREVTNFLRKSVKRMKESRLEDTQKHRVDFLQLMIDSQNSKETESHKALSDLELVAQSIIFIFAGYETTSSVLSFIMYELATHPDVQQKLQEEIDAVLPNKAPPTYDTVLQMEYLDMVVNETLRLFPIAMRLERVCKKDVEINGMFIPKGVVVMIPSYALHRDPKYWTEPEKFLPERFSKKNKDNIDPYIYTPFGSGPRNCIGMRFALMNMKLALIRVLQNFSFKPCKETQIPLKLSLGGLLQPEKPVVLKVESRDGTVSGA
Sequence of Coagulation factor XI (P03951 19-387 limits assumed): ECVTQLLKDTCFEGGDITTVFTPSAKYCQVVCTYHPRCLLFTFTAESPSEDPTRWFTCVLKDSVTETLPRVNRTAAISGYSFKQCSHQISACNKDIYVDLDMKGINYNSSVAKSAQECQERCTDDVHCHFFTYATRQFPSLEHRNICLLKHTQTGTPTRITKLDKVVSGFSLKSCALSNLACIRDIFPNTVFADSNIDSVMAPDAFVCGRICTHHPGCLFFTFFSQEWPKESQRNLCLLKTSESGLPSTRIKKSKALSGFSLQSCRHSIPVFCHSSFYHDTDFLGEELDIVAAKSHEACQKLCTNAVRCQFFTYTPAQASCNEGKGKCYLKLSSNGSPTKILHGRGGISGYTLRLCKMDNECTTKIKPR
Sequence of Coagulation factor XI (P03951 388-625 limits assumed): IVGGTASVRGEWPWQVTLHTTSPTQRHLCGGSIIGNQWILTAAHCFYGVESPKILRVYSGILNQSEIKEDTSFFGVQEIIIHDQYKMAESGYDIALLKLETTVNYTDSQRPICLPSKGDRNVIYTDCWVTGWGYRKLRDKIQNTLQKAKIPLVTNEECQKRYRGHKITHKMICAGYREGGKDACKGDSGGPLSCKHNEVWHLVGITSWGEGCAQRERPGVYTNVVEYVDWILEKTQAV
Sequence of Coagulation factor X (P00742 41-179 limits assumed): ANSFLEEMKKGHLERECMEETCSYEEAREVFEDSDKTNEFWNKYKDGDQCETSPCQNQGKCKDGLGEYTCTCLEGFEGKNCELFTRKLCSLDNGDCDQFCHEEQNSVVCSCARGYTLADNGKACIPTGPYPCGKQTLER
Sequence of Coagulation factor X (P00742 235-488 limits assumed): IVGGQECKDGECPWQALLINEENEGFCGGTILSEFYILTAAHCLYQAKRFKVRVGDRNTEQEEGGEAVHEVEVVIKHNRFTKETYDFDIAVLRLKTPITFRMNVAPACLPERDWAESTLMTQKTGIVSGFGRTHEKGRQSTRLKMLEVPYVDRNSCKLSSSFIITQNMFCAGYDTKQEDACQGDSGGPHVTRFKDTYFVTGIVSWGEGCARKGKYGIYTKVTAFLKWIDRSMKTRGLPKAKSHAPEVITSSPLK
Sequence of Plasminogen (P00747 97-580 limits assumed): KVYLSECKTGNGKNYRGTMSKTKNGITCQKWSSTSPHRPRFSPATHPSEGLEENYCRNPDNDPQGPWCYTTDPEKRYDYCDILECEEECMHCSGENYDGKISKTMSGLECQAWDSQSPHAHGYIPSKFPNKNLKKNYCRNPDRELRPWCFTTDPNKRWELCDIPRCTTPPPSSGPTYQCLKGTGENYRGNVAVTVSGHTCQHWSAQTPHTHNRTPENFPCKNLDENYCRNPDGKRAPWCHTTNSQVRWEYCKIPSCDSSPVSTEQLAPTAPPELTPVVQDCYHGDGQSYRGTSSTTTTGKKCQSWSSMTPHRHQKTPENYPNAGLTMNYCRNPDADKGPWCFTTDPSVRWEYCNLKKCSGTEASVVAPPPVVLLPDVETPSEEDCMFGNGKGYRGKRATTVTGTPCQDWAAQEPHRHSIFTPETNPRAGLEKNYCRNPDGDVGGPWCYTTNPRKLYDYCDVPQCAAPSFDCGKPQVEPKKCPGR
Sequence of Plasminogen (P00747 581-810 limits assumed): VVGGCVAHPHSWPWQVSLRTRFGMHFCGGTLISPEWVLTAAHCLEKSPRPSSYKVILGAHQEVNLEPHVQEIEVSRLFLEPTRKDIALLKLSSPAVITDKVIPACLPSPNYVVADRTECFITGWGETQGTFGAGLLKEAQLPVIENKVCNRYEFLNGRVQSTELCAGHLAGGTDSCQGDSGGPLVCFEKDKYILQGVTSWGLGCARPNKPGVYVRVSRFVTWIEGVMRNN

For `C=O` [FORMALDEHYDE], the Drug metabolism entry in data set [1] is “Metabolite_Detected”.
Take `CC1=C2CC(=O)NCc3cc(Cl)ccc3CNC(=O)OC(C)OC(=O)c3cccc(c3)CNN(CC1)C2=O` (stereo unspecified): the solubility (as a rule, how much of the substance goes into solution per volume) at 24 h in [2] worked out at 340 µM (≈ 184 µg/mL). The logD (usually lipophilicity at a set pH, counting ionised and neutral species) at 3 h in “physchem” amounted to 2.6. Moreover, the Drug metabolism entry in [3] is listed as “Metabolite_Detected”; in data set [4], “Metabolite_Detected”; in data set [7] it was “Metabolite_Detected”; in data set [8], “Metabolite_Notdetected”. In addition, the efflux ratio (as a rule, the permeability from basolateral to apical divided by that in the opposite direction, in the common usage) at 10 µM in [5] amounted to 4.8. Further, the Papp A→B – broadly, how fast a substance crosses the layer from the apical side – at 10 µM in data set [6] worked out at 45 ×10⁻⁶ cm/s.
As for `CC1=C2CC(=O)NCc3cc(Cl)ccc3CNC(=O)OCOC(=O)c3cccc(c3)CNN(CC1)C2=O`, the AUC (in general, the area under the concentration-time curve, a measure of exposure) is 0.0081 µM·h in data set [9] and 0.0127 µM·h in [15]. Also, the inhibitory constant (Ki) (commonly a dissociation constant, usually derived from enzyme kinetics or from competition with a known ligand) is more than 5.4 µM at Serine protease 1 and 0.2 µM on Prothrombin. This compound yielded a solubility at 24 h in [2] of 120 µM (≈ 63.2 µg/mL). The compound also had a logD at 3 h in the data set “physchem” of 2.3. In addition, the Cmax (as a rule, the highest concentration seen after dosing) in data set [10] stood at 108 nM; in data set [12] it was 11 nM. Further, the Drug metabolism entry in data set [3] was “Metabolite_Detected”; in data set [4] it was “Metabolite_Detected”; in data set [14] it was “Metabolite_Detected”; in [7] it was “Metabolite_Detected”; in data set [8] it was “Metabolite_Notdetected”. For the same compound, the figures for the F in [11] and in [17] were 2.5% and 1.6%, respectively. Moreover, the efflux ratio at 10 µM in data set [5] stood at 5.6. In data set [6], the Papp A→B at 10 µM is 48 ×10⁻⁶ cm/s. The values for the half-life in [13] and in data set [16] were 67.2 min and 6.6 min, respectively.
Turning to `CC1=C(CC(=O)NCc2cc(Cl)ccc2CNC(=O)OC(C)(C)C)C(=O)N(NCc2cccc(C(=O)O)c2)CC1`, in data set [18], the Drug metabolism result is listed as “Metabolite_Detected”.
With `CC1=C(CC(=O)NCc2cc(Cl)ccc2CN)C(=O)N(NCc2ccccc2)CC1`, the Ki in data set [19] was more than 33 µM; on Coagulation factor XI, more than 19 µM; at Coagulation factor IX, more than 29 µM; on Serine protease 1 it was more than 5.4 µM; at Prothrombin, 0.0005 µM; at Coagulation factor X it was more than 17 µM. Further, at Plasminogen, the Ki was more than 19 µM. Further, the Ratio Ki (in the data set filed under Homo sapiens [20]; in the data set listed under Homo sapiens [21]; in data set [22]; in the data set filed under Homo sapiens [23]; in the data set listed under Homo sapiens [24]; in the data set listed under Homo sapiens [26]) was more than 1000 each time. Further, the results for the IC50 against Cytochrome P450 3A4, in the data set filed under Rattus norvegicus and in the data set with Plasma were 13 µM, 0.072 µM and 0.68 µM, respectively. For the same compound, the microsomal CLint at 1 µM in data set [25] was found to be 150 µL/min/mg.
